# Experimental data taken from ChEMBL document CHEMBL4673384, “Studying Histone Deacetylase Inhibition and Apoptosis Induction of Psammaplin A Monomers with Modified Thiol Group” (ACS Med Chem Lett, 2021).
# Calls of active or inactive are those of the source. No cut-off for these calls is given here.
# How the values were obtained:
# HL-60 [1] = test: Induction of apoptosis in human HL-60 cells assessed as necrotic cells at 8 uM incubated for 24 hrs by propidium iodide and annexin-V FITC staining based FACS analysis (reference value: 0.5 %); format: functional
# [2] = Antitumor activity against mouse LL/2 cells inoculated in C57BL/6J mouse assessed as tumor growth inhibition at 100 mg/kg, ip administered for 12 days; format: functional, Lewis lung carcinoma; design: scale not given: the % may be the effect or the level left; conditions: time 12 day
# [3] = Antitumor activity against mouse LL/2 cells inoculated in C57BL/6J mouse assessed as reduction of tumor weight at 100 mg/kg, ip administered for 12 days and measured at day 14 (reference value: 1.2 +/- 0.3 g); format: functional, Lewis lung carcinoma; conditions: time 12 day
# HL-60 [4] = test: Induction of apoptosis in human HL-60 cells assessed as viable cells at 8 uM incubated for 24 hrs by propidium iodide and annexin-V FITC staining based FACS analysis (reference value: 92.05 %); format: functional; conditions: read-out: Activity
# HL-60 [5] = test: Induction of apoptosis in human HL-60 cells assessed as late apoptotic cells at 8 uM incubated for 24 hrs by propidium iodide and annexin-V FITC staining based FACS analysis (reference value: 4.2 %); format: functional
# HL-60 [6] = test: Induction of apoptosis in human HL-60 cells assessed as early apoptotic cells at 8 uM incubated for 24 hrs by propidium iodide and annexin-V FITC staining based FACS analysis (reference value: 2.9 %); format: functional
# HL-60 [7] = test: Induction of apoptosis in human HL-60 cells assessed as late apoptotic cells at 1 uM incubated for 24 hrs by propidium iodide and annexin-V FITC staining based FACS analysis (reference value: 4.2 %); format: functional
# HL-60 [8] = test: Induction of apoptosis in human HL-60 cells assessed as early apoptotic cells at 1 uM incubated for 24 hrs by propidium iodide and annexin-V FITC staining based FACS analysis (reference value: 2.9 %); format: functional
# HL-60 [9] = test: Induction of apoptosis in human HL-60 cells assessed as viable cells at 1 uM incubated for 24 hrs by propidium iodide and annexin-V FITC staining based FACS analysis (reference value: 92.5 %); format: functional; conditions: read-out: Activity
# HL-60 [10] = test: Induction of apoptosis in human HL-60 cells assessed as necrotic cells at 1 uM incubated for 24 hrs by propidium iodide and annexin-V FITC staining based FACS analysis (reference value: 0.5 %); format: functional
# HL-60 [11] = test: Induction of apoptosis in human HL-60 cells assessed as necrotic cells at 1 uM incubated for 24 hrs by propidium iodide and annexin-V FITC staining based FACS analysis (reference value: 0.3 %); format: functional
# HL-60 [12] = test: Induction of apoptosis in human HL-60 cells assessed as late apoptotic cells at 1 uM incubated for 24 hrs by propidium iodide and annexin-V FITC staining based FACS analysis (reference value: 4.8 %); format: functional
# HL-60 [13] = test: Induction of apoptosis in human HL-60 cells assessed as early apoptotic cells at 1 uM incubated for 24 hrs by propidium iodide and annexin-V FITC staining based FACS analysis (reference value: 2.8 %); format: functional
# HL-60 [14] = test: Induction of apoptosis in human HL-60 cells assessed as late apoptotic cells at 0.5 uM incubated for 24 hrs by propidium iodide and annexin-V FITC staining based FACS analysis (reference value: 4.8 %); format: functional
# HL-60 [15] = test: Induction of apoptosis in human HL-60 cells assessed as necrotic cells at 2 uM incubated for 24 hrs by propidium iodide and annexin-V FITC staining based FACS analysis (reference value: 0.3 %); format: functional
# HL-60 [16] = test: Induction of apoptosis in human HL-60 cells assessed as cleavage of PARP at 0.5 to 2 uM after 24 hrs Western blot analysis; format: functional, cell-based; conditions: dose 0.5-2 µM
# Method in brief: (§1)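 HL-60 cells were treated for 24 h at the indicated concentrations, then analysed by Western blot. Blots were probed for cleavage of PARP and caspase-3, -8 and -9. Ac-H3, Ac-α-tubulin and β-actin were also detected, with β-actin as the loading reference.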
# Histone deacetylase 2 = Histone deacetylase 2 (Homo sapiens, UniProt Q92769); test: Inhibition of HDAC2 in human HL-60 cells assessed as increase in Ac-H3 level at 0.5 to 2 uM incubated for 24 hrs by Western blot analysis; format: cell-based; conditions: dose 0.5-2 µM
# Method in brief: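 Compound given to HL-60 cells for 24 h at the stated concentrations, then lysed. Acetyl-histone H3 and acetyl-α-tubulin levels were read by Western blot, with total H3, α-tubulin or β-actin as references.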
# HL-60 [17] = test: Induction of apoptosis in human HL-60 cells assessed as cleavage of caspase-8 at 0.5 to 2 uM after 24 hrs Western blot analysis; format: functional, cell-based; conditions: dose 0.5-2 µM; method in brief: as §1
# HL-60 [18] = test: Induction of apoptosis in human HL-60 cells assessed as early apoptotic cells at 0.5 uM incubated for 24 hrs by propidium iodide and annexin-V FITC staining based FACS analysis (reference value: 2.8 %); format: functional
# HL-60 [19] = test: Induction of apoptosis in human HL-60 cells assessed as late apoptotic cells at 2 uM incubated for 24 hrs by propidium iodide and annexin-V FITC staining based FACS analysis (reference value: 4.8 %); format: functional
# HL-60 [20] = test: Induction of apoptosis in human HL-60 cells assessed as cleavage of caspase-3 at 0.5 to 2 uM after 24 hrs Western blot analysis; format: functional, cell-based; conditions: dose 0.5-2 µM; method in brief: as §1
# Histone deacetylase 2, sequence (Q92769 whole entry): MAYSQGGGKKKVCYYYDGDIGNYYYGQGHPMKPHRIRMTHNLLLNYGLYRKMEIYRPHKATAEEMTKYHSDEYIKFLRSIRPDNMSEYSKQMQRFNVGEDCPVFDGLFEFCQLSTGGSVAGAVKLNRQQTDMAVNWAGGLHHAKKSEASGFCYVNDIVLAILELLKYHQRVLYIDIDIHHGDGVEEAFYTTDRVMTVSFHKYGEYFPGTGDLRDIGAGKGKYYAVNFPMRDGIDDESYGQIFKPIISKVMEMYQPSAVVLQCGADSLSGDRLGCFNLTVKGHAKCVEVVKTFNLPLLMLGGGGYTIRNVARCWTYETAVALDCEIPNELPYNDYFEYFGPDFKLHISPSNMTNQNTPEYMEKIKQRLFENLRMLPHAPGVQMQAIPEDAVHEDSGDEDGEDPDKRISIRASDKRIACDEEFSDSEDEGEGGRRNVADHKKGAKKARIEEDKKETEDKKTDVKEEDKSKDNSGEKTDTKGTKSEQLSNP
structure (smiles),measurement,setting,value
O=C(NCCS)/C(Cc1ccc(O)c(Br)c1)=N/O,Activity,HL-60 [1],3.3%
same,Activity,[2],62%
same,Activity,[3],0.5 g
same,viability at 8 µM,HL-60 [4],68.3%
same,Activity,HL-60 [5],25.1%
same,Activity,HL-60 [6],3.3%
O=C(NCCSSCCNC(=O)/C(Cc1ccc(O)c(Br)c1)=N/O)/C(Cc1ccc(O)c(Br)c1)=N/O [PSAMMAPLIN A],Activity,HL-60 [7],7.8%
same,Activity,HL-60 [8],2.6%
same,viability at 1 µM,HL-60 [9],88.8%
same,Activity,HL-60 [10],0.8%
O=C(CCNC(=O)/C(Cc1ccc(O)c(Br)c1)=N/O)NO,Activity,HL-60 [11],0.5%
same,Activity,HL-60 [12],12.6%
same,Activity,HL-60 [13],7.1%
same,Activity,HL-60 [14],5.9%
same,Activity,HL-60 [15],0.8%
same,Activity,HL-60 [16],Active
same,inhibition,Histone deacetylase 2,Active
same,Activity,HL-60 [17],Active
same,Activity,HL-60 [18],1.9%
same,Activity,HL-60 [19],21.9%
same,Activity,HL-60 [20],Active
